Assay outcomes: PubChem, Broad Institute
C2C12 statin: suppression of simvastatin myotoxicity | rescue of ATP level, % at 7.49 µM | C2C12 myotubes + simvastatin, ATP luminescence, 48 h; scaled: DMSO 0, geranylgeraniol control 100 | 330,000 compounds, 0.78% hits | AID 602340;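 active = mean ATP rescue above about 67%, or every replicate alone reaching that limit, limit read from the data, passing the limit was not always enough; inconclusive = no clear call, values can overlap the other calls; inactive = mean under the limit and some replicate under it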;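 also: myotubes were challenged with 10 µM simvastatin during compound exposure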
DENV2 CPE: protects cells from dengue virus 2 cytopathic effect; DENV2-infected cells, cytopathic effect rescue, plate reader; CPE inhibition, % at 9.99 µM; 350,000 compounds, 1.7% hits; AID 651640; in the data active = CPE inhibition above about 20%, passing the limit was not always enough; inconclusive = no clear call, values can overlap the other calls; tested in BHK-21 cells
E-selectin induc: induces E-selectin expression in human endothelial cells | P16581 | HUVEC E-selectin immunofluorescence imaging; normalized: neutral wells 0, TNF-alpha wells 100 | activation, % at 7.58 µM | 260,000 compounds, 0.37% hits | AID 686992;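 active = mean E-selectin-positive cell signal at least 10% of the positive control, reached in at least 60% of replicates, without over 20% cell loss; inconclusive = no rule given, readout overlaps actives, possibly toxicity-flagged; inactive = the rest, including those meeting only one limit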
Target sequence (P16581 whole entry, looked up): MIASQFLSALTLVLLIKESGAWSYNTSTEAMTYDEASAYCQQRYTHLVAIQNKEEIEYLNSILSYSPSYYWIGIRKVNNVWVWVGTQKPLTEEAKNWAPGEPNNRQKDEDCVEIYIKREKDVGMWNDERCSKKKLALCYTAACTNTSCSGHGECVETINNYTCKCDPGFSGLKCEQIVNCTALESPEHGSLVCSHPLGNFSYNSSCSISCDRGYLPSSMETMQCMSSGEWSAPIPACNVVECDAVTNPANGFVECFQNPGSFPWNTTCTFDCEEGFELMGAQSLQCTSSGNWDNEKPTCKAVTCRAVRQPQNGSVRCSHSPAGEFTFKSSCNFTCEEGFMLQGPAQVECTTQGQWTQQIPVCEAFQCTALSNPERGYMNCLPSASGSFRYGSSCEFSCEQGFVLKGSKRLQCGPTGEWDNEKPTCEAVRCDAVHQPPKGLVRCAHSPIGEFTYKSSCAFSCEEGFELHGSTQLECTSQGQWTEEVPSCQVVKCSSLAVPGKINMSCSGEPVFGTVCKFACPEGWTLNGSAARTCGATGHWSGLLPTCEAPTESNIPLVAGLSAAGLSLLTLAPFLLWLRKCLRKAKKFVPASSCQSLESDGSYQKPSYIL
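Read-out: % PE-positive cells | Test system: HUVEC | Doses: One compound dose added by pin transfer | Buffer or medium: EGM-2 over gelatin coat | Signal: Immunofluorescence imaging | Benchmarks: TNF-alpha, DMSO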
Each line names hits and unclear results; the compound was inactive in the other large screens. In the library only some 2.2% were active in any assay of this set; here they are far more common.

COCCNC(=O)C[C@H]1CC[C@H](NC(=O)NC2CCCC2)[C@H](CO)O1	none
CCC(=O)N1CCC2(CC1)Oc1ccc(Cl)cc1C(=O)C21CC(c2ccc(Cl)cc2)=NO1 (centres undefined)	DENV2 CPE 89.8
CN(C)CCCNc1nc(N)c([N+](=O)[O-])c(NCCO)n1	C2C12 statin 87 (no result: E-selectin induc)
CCOC(=O)C1C(c2cc(OC)c(O)c(OC)c2)NC(=S)NC1(O)C(F)(F)F (centres undefined)	none
COc1ccc(NC(=O)N(C)C[C@H]2Oc3ccc(NC(=O)c4ccncc4)cc3CC(=O)N([C@H](C)CO)C[C@H]2C)cc1	E-selectin induc 41.7
O=C1C=C(c2ccc3c(c2)OCO3)C[C@@H](c2ccc3c(c2)OCO3)C1	DENV2 CPE inconclusive
CC(C)(C)N1C(=O)c2ccc(C(=O)Nc3ccc(O)cc3)cc2C1=O	DENV2 CPE 54 (no result: E-selectin induc)
CCC(=O)Nc1ccc2c(c1)C(=O)N(C)C[C@@H](OC)[C@H](C)CN[C@@H](C)CO2	DENV2 CPE inconclusive
CCNC(=O)C[C@H]1CC[C@@H](NS(=O)(=O)c2ccc(C)cc2)[C@@H](CO)O1	none
C[C@H]1CN([C@@H](C)CO)C(=O)Cc2cc(NC(=O)Cc3cn(C)c4ccccc34)ccc2O[C@@H]1CN(C)C(=O)Nc1cccc2ccccc12	DENV2 CPE 21.3
C[C@@H]1CN([C@H](C)CO)C(=O)c2cc(-c3ccccc3)cnc2O[C@@H]1CN(C)C(=O)C1CCCCC1	none
O=C(N[C@H]1C=C[C@@H](CC(=O)N2CCN(c3ccccc3)CC2)O[C@H]1CO)c1ccccc1	DENV2 CPE 70.9
O=C(CSCc1ccc(Cl)cc1)N1CCOCC1	none
CC(C)NC(=O)N1CC(=O)N2[C@@H](CO)[C@@H](c3ccc(C#CCN(C)C)cc3)[C@@H]2C1	none (no result: C2C12 statin)
CNC[C@H]1Oc2ccc(NS(=O)(=O)c3ccc(Cl)cc3)cc2C(=O)N([C@H](C)CO)C[C@H]1C	DENV2 CPE 28 (no result: E-selectin induc)
C[C@@H]1CN([C@H](C)CO)C(=O)c2cccc(NC(=O)c3ccc(-c4nccs4)cc3)c2O[C@H]1CN(C)S(C)(=O)=O	none (no result: C2C12 statin)
COCCCn1cnc2c(c1=O)c1nc3ccccc3nc1n2-c1ccccc1	C2C12 statin 127 (no result: DENV2 CPE, E-selectin induc)
COc1ccc(NC(=O)C2CCC(CNS(=O)(=O)c3cccs3)CC2)cc1OC (centres undefined)	DENV2 CPE 30.9 (no result: C2C12 statin)
CC(=O)N(C)C[C@@H]1Oc2cc(/C=C/c3ccccc3)ccc2S(=O)(=O)N([C@@H](C)CO)C[C@H]1C	none (no result: C2C12 statin)
CC(C)[C@H](NS(=O)(=O)c1ccccc1)C(=O)OCC(=O)NC1CCCCC1	none
C[C@@H]1CCCCO[C@@H](CN(C)C)[C@H](C)CN([C@@H](C)CO)C(=O)c2cc(NS(=O)(=O)c3ccccc3)ccc2O1	none
COc1ccc(/C=C2\C(=O)NC(=O)c3ccccc32)cc1OC	none (no result: C2C12 statin)
O=C(C[C@@H]1CC[C@H](NC(=O)CN2CCOCC2)[C@H](CO)O1)NCCc1ccccc1	none
COc1ccc(NC(=O)N(C)C[C@@H]2Oc3ccc(NS(=O)(=O)c4cn(C)cn4)cc3CC(=O)N([C@@H](C)CO)C[C@H]2C)cc1	DENV2 CPE inconclusive
CO[C@@H]1CN(C)C(=O)c2ccc(NC(=O)c3cnccn3)cc2OC[C@@H](C)N(C(C)=O)C[C@H]1C	none
COc1ccc(-c2cc3nc(-c4ccccc4)cc(N4CCN(C(=O)c5ccccc5)CC4)n3n2)cc1	none
O=C(N[C@@H]1CC[C@H](CCNC(=O)C2CCCCC2)O[C@@H]1CO)c1ccccn1	DENV2 CPE 148.8
O=C(C[C@H]1CC[C@@H](NC(=O)c2ccccn2)[C@H](CO)O1)NCc1cccc(F)c1	none
CCC(=O)Nc1ccc2c(c1)C(=O)N(C)[C@H]1CC[C@H](CC(=O)NCc3ccccc3Cl)O[C@@H]1CO2	none
C[C@H](CO)N1C[C@H](C)[C@H](CN(C)C(=O)NC2CCCCC2)Oc2ncc(C#CC(C)(C)O)cc2C1=O	none
COc1ccccc1NC(=O)c1nc(S(=O)(=O)Cc2ccccc2)ncc1Cl	none
COc1cccc(S(=O)(=O)N[C@@H]2C=C[C@H](CC(=O)NCc3ccc(F)cc3)O[C@@H]2CO)c1	DENV2 CPE 33
COc1ccc(S(=O)(=O)NCCC(=O)NCc2ccccc2)cc1	C2C12 statin 126.2 (no result: DENV2 CPE, E-selectin induc)
C[C@H](CO)N1C[C@H](C)[C@@H](CN(C)C(=O)Cc2cccnc2)Oc2ncc(C3=CCCCC3)cc2C1=O	none
C[C@H]1CCCCO[C@@H](CN(C)C(=O)CCCN(C)C)[C@@H](C)CN([C@@H](C)CO)C(=O)c2cc(NC(=O)Cc3ccccc3)ccc2O1	none (no result: C2C12 statin, E-selectin induc)
C[C@@H]1CN([C@H](C)CO)S(=O)(=O)c2ccc(C3=CCCCC3)cc2O[C@H]1CN(C)C(=O)C1CCC1	none
O=C(O)CCSSCCC(=O)O	none (no result: E-selectin induc)
